Assay outcomes deposited in PubChem by several laboratories.
This is a sample that favours compounds with a hit; in the whole collection about 3% have one here.
PLCb3 inh: PLC-beta3 (human) inhibition, primary screen | Q01970 | Purified PLC-beta3, fluorogenic substrate, fluorescence | inhibition, % at 12.2 µM | hit rate 0.18% among 370,000 | AID 720704;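 also: 0% = median of compound wells on plate and 100% = full blocker control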
DDE Tn7 FP inh: disrupts Tn7 cyclic peptide binding to fibrin D-Dimer-E complex; P02675; FP displacement of FITC-Tn7 peptide from fibrin DD(E); 0% = median of compound wells per plate; inhibition, % at 8.3 µM; hit rate 0.13% among 370,000;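 active = inhibition above the mean of compounds falling within the control limits plus 3 SD of them, cut at about 14% in these data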;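 also: 0% = plate median of compound wells and 100% = 10 µM Aha-Tn7 peptide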
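Also added: labelled Tn7 tracer, 0.1 µM; Assay system: human fibrin DD(E) protein; Amount: 2 µM fibrin DD(E); Schedule: 10 min compound pre-incubation, 3 h probe incubation at room temperature; Repeats: one replicate per compound; Read-out basis: percent inhibition; Measured by: fluorescence polarization of the labelled Tn7 tracer.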
NRP1-CendR mod: modulators of CendR peptide binding to human neuropilin-1 | O14786 | FAM-RPARPAR peptide binding to NRP-1, fluorescence polarization | inhibition, % at 25 µM | hit rate 0.85% among 360,000;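 active = inhibition or corrected inhibition above about 18%, plus a signal ratio from 0.5 to 1.5, limit read from the data, passing the limit was not always enough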
PLCg1 inh: blocks human PLC-gamma1 enzyme activity; hit rate 0.84% among 370,000; inhibition, % at 12.2 µM; purified PLC-gamma1, fluorogenic substrate, fluorescence; P19174; in the data active = inhibition above about 9.5%
proKLK7 act: activators of human kallikrein-7 zymogen. hit rate 0.9% among 370,000. P49862. purified proKLK7, EDANS-DABCYL substrate fluorescence; 100% is mature enzyme control, 0% vehicle. activation, % at 7 µM. AID 652039;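 active = activation above the mean of all tested compounds plus 3 SD, computed per campaign excluding outliers beyond control limits, cut at about 13% in these data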
Tn6 DDE FP: disrupts Tn6 cyclic peptide binding to fibrin D-Dimer-E complex; P02675; Fibrin DD(E) TRITC-Tn6 fluorescence polarization displacement; inhibition, % at 8.3 µM; hit rate 0.21% among 370,000; AID 720509;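 active = inhibition above a per-campaign cutoff: mean of compounds within control limits plus 3 SD, cut at about 15% in these data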;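 also: 0% = median of all compound wells on the plate and 100% = blocking peptide control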
PLCg1 ctr: inhibits human PLC-gamma1 in PLC-beta3 counter-screen. shares compounds with PLCg1 inh. purified PLC-gamma1, fluorogenic substrate, fluorescence. inhibition, % at 12.3 µM. hit rate 3.1% among 3,300. AID 743258; in the data active = inhibition above about 9.5%
PLCb3 confirm: human PLC-beta3 inhibition, confirmation | hit rate 1% among 3,300 | shares compounds with PLCg1 inh | inhibition, % at 12.3 µM | purified PLC-beta3, fluorogenic substrate fluorescence | AID 743261
* hit, by the source's call; i = inactive; nt = not tested or not shown. Rule as the data show it, unless noted: active = inhibition above about 11%; inactive = the rest.

SMILES	PLCb3 inh	DDE Tn7 FP inh	NRP1-CendR mod	PLCg1 inh	proKLK7 act	Tn6 DDE FP	PLCg1 ctr	PLCb3 confirm
COC(=O)[C@H](CC(C)C)N1Cc2nnn(CC3CCCCC3)c2-c2ccccc2S1(=O)=O	4	-5	nt	0	1	-1	nt	nt
c1nc(NCC2CCCC2)c2cc(-c3ccc4c(c3)OCO4)ccc2n1	-146	-6	nt	-99	nt	-19	nt	nt
CC1Cc2ccccc2N1C(=O)c1cc2c(=O)n3ccccc3nc2n1C (configuration not stated)	-34	3	8	-31	2	2	nt	nt
Cc1ccc(/C=C2/SC(=S)N(C3CCCCC3)C2=O)o1	-18	-5	-66	-7	-1	1	nt	nt
CCC(NC(=O)CCCN1C(=O)COc2ccc(C)cc21)c1ccccc1 (configuration not stated)	0	-1	nt	0	1	3	nt	nt
O=C(Nc1nc2ncccn2c1-c1ccc(F)cc1)C1CC1	i	0	nt	i	9	-8	nt	nt
O=C(NCc1ccc(OC(F)(F)F)cc1)C1CCC(=O)N(C2CC2)C1 (configuration not stated)	-3	2	15	11*	-1	-1	-1	0
COc1ccc(C2C(C(=O)NCc3ccccn3)CCC(=O)N2c2cc(OC)c(OC)c(OC)c2)cc1 (configuration not stated)	-1	-1	-2	10*	0	-3	-1	2
Cc1cc(C)n(CCOc2nonc2N)n1	12*	-6	6	11*	-1	0	-3	0
CN(C)S(=O)(=O)c1ccc(NC(=O)CN2CCN(C(c3ccccc3)c3ccccc3)CC2)cc1	1	4	-6	11*	0	-3	-1	-1
CCOc1ccc(N2CC(C(=O)Nc3cccc(S(=O)(=O)N4CCCCC4)c3)CC2=O)cc1 (configuration not stated)	7	-6	-3	11*	0	-7	-8	-5
COc1ccc(CN(C)S(=O)(=O)c2ccc3c(c2)OCCO3)cc1	-2	-5	11	12*	0	-8	-4	-5
C#CCNC(=O)C[C@H]1C[C@@]2(C(=O)OC)C(=C[C@H](COCc3ccccc3)O[C@@H]2C)N(CCCCCCCC)C1=O	-2	-8	nt	-3	1	-2	nt	nt
COCCCNC(=S)Nc1c(C)cc(C)cc1C	6	3	9	13*	1	4	-5	-4
O=C(CCc1ccccc1)N1CCCC(Nc2ccc(F)cc2)C1 (configuration not stated)	1	0	2	11*	0	6	-1	2
CC(COc1cccc(C(F)(F)F)c1)CN1CCC(C(O)(c2ccccc2)c2ccccc2)CC1 (configuration not stated)	4	-14	nt	3	1	-1	nt	nt
O=C(NN1C(=O)NC2(CCCCC2)C1=O)c1ccc(Cl)c(Cl)c1	-11	-1	-6	12*	0	-7	-9	-7
Cc1ccccc1NC(=O)OC1CCC12CCC(c1ccccc1)CC2 (configuration not stated)	1	-3	nt	4	0	-2	nt	nt
Clc1nnc(Cl)c2c1ncn2Cc1ccccc1	4	-3	5	11*	0	3	-3	-1
COC(=O)c1cn(C)c2ccc(S(=O)(=O)N3CCCCC3)cc2c1=O	5	7	1	12*	1	11	8	2
Cc1ccc(N(CC(=O)NCc2ccncc2)S(C)(=O)=O)cc1Cl	-1	-10	-6	1	0	-1	nt	nt
O=C(NCCC1=CCCCC1)c1ccc2c(c1)N(Cc1ccccc1)C(=O)CS2	9	-5	0	11*	1	-6	-1	-7
Cc1ccc(CN(C)C(=O)CN2C(=O)NC(c3ccccc3)(c3ccccc3)C2=O)c(C)c1	-1	-2	10	11*	0	-2	3	-5
O[C@H](COc1cc(F)cc(F)c1)CN1CCC(C(O)(c2ccccc2)c2ccccc2)CC1	1	1	nt	3	0	3	nt	nt
CC(=O)c1cc(-c2ccccc2-c2ccccc2)c(=O)n2c1CCC2	-4	2	nt	-3	0	10	nt	nt
SMILES	PLCb3 inh	DDE Tn7 FP inh	NRP1-CendR mod	PLCg1 inh	proKLK7 act	Tn6 DDE FP	PLCg1 ctr	PLCb3 confirm
CCOC(=O)C1C(=O)OC(C)(C)C1C(C)C(=O)c1ccc(C)cc1 (configuration not stated)	9	0	-13	9.5*	0	-4	-2	-4
CC(C)c1ccc(CN2CCC2(C)C(=O)Nc2ccc3c(c2)OCO3)cc1 (configuration not stated)	7	0	-8	2	0	2	nt	nt
O=C(CSc1ncnc2sc3c(c12)CCCC3)Nc1ccc(Oc2ccccc2)cc1	4	-6	nt	8	0	6	nt	nt
CCC1CCC2(CC1)NC(=O)N(CC(=O)Nc1cccc(S(=O)(=O)N(C)c3ccccc3)c1)C2=O (configuration not stated)	-2	-7	2	0	1	2	nt	nt
CNC(=O)[C@@H](NC(=O)[C@H](CC(C)C)[C@H](O)C(=O)NO)C(C)(C)C	1	5	nt	1	0	1	nt	nt
C[C@H]1[C@@H](OC(=O)NCc2ccc(C(F)(F)F)cc2)CC[C@@]23CCCN2C(=O)CCC[C@@H]13	3	-5	nt	2	nt	-3	nt	nt
Cc1ccc(C(C(=O)NC2CCCCC2)N(Cc2cccnc2)C(=O)C2COc3ccccc3O2)o1 (configuration not stated)	0	6	-12	6	1	-1	nt	nt
O=C(Nc1cccc(Cl)c1)Nc1cc(S(=O)(=O)N2CCOCC2)ccc1N1CCCC1	0	-5	1	11*	0	-6	-11	-6
Cc1ccc(OCc2nnc(SCC(=O)c3ccc(-c4ccccc4)cc3)n2Cc2ccco2)cc1	-13	-4	nt	-7	-1	3	nt	nt
CCC(C)NC(=O)CSc1nc2c(sc3ccccc32)c(=O)n1CCCN1CCOCC1 (configuration not stated)	3	3	8	9.9*	0	3	-3	0
COc1ccc(S(=O)(=O)N2CCN(C(=O)CSc3nc4ccccc4nc3N3CCCCC3)CC2)cc1	-2	-3	nt	0	0	1	nt	nt
CCOC(=O)[C@]12CCCC3=C1N(CCC3)C(=O)[C@@H](CC(=O)N1CCC(c3ccccc3)CC1)C2	2	4	nt	1	0	-4	nt	nt
COc1ccc(C[N+]2=C(N)NC3=C(C)Cn4c(=O)n(-c5ccccc5)c(=O)n4C3C2)c(OC)c1 (configuration not stated)	0	-1	nt	-2	0	-1	nt	nt
